Assay outcomes (PubChem)
TbHK1 inh: Trypanosoma brucei hexokinase 1 inhibitors, primary screen, biochemical, G6PDH-coupled NADH absorbance, MLSCN library; hexokinase 1 [Trypanosoma brucei]; recombinant TbHK1, G6PDH-coupled NADH A340; inhibition, % at 10 µM; 220,000 compounds, 0.11% hits; AID 1430, 2008;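 active = inhibition of 50% or more in the single-dose primary screen; inactive = inhibition below 50%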
EP2 modulator: EP2 receptor modulators, cAMP readout, primary screen, cell-based, HTRF cAMP, PGE2 stimulation; Prostaglandin E2 receptor EP2 subtype (Homo sapiens), P43116; EP2-expressing cells, cAMP HTRF FRET, PGE2 co-stimulation; induction, % at 25 µM; 260,000 compounds, 0.83% hits; AID 940, 2007;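 active = compounds whose cAMP rise, as percent of the full-agonist control response, exceeds 60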;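 also: rat C6 glioma line stably carrying human EP2 under a CMV promoter; the protocol text gives 20 µM as final concentration; 100% = response of wells given 1 µM PGE2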
Target sequence (P43116 whole entry, looked up): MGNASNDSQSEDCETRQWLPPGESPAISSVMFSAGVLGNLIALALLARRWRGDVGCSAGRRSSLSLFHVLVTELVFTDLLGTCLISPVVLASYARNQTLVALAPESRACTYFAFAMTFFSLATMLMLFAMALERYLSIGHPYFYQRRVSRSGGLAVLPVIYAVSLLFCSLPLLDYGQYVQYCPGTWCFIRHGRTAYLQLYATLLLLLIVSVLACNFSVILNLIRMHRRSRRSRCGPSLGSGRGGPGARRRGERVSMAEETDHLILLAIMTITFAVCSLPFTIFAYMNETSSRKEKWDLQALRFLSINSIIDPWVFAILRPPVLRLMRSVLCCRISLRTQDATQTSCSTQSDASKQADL
EP2 antag: human EP2 receptor antagonists, primary screen, TR-FRET cAMP, C6 glioma cells; Prostaglandin E2 receptor EP2 subtype (Homo sapiens), P43116; C6 glioma cells expressing human EP2; cells stimulated with saturating PGE2; inhibition, % at 25 µM; 260,000 compounds, 0.52% hits;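 active = percent inhibition above 40 after rounding to a whole number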;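 also: rat C6 glioma host cells with rolipram phosphodiesterase inhibitor present; the protocol text gives 20 µM as final concentration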
b-catenin transl: modulators of beta-catenin nuclear translocation, primary screen, imaging, HeLa cells, immunofluorescence, high-content; nuclear translocation activity, % at 5 µM; 190,000 compounds, 0.3% hits; AID 1665, 2009;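 active = nuclear translocation activity above 50% at 5 µM, with a well cell count of 50 or more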;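 also: per-cell ratio of nuclear to cytoplasmic median beta-catenin stain intensity; plate controls were DMSO negative control for no effect and GSK-3 inhibitor IX positive control for full effect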
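Signal – beta-catenin immunofluorescence imaging with DAPI · Test system – human HeLa cell line · Dosing – 5 µM primary single dose, 0.1% DMSO, 0.02–20 µM confirmation series · Measure – % activation, nuclear-to-cytoplasmic median beta-catenin signal ratio per cell · Incubation – 24 h compound exposure at 37°C, 5% CO2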
Efa HMGR inh: inhibitors of E. faecalis class II HMGR, primary screen, biochemical, Enterococcus faecalis | purified E. faecalis HMGR, NADPH absorbance 340 nm kinetic | HMG-CoA reductase (Enterococcus faecalis, mvaE) | inhibition, % at 10 µM | 190,000 compounds, 0.41% hits;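 active = inhibition above a set limit, the median over all tested compounds plus 3 SD, cut at about 9.5% in these data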;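 also: enzyme runs in reverse so mevalonate oxidation gives rising NADPH absorbance; 0% = complete reaction with DMSO and 100% = background rate lacking mevalonate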
MT stabilize HCS: microtubule stabilizers in HeLa cells, primary screen, imaging, high-content imaging. HeLa tubulin immunostaining HCS, 24 h; share of cells brighter than vehicle mean+2SD. % tubulin-high responders, % at 10 µM. 200,000 compounds, 0.83% hits;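 active = plate Z-score above 3 for both tubulin-high and condensed-nucleus cell shares, with cell loss under 80%, at 10 µM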;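 also: anti alpha tubulin signal scored within the nucleus-defined area of each cell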
Starred values were filed as active, the others as inactive; . = no result shown; ! = not active in a repeat. Compounds with a hit are over-represented: about 2.4% of the library has one in this group of screens.

SMILES | TbHK1 inh | EP2 modulator | EP2 antag | b-catenin transl | Efa HMGR inh | MT stabilize HCS
O=C(c1cccc(F)c1)N1N=C2CCCCC2C1(O)C(F)(F)F (stereo not given) | . | -18.9 | 11.4 | . | . | .
COc1ccc2[nH]c3c(N4CCCCC4)ncnc3c2c1 | . | -105.4 | 31.8 | . | . | .
C[C@H]1[C@H](C)CC[C@]2(C(=O)O)CC[C@]3(C)C(=CCC4[C@@]5(C)C[C@@H](O)[C@H](O)[C@@](C)(CO)C5[C@H](O)C[C@]43C)[C@H]12 (stereo not given in full) | . | -0.7 | 13.9 | . | . | .
O=C(O[C@@H]1Cc2c(O)cc(O)cc2O[C@@H]1c1ccc(O)c(O)c1)c1cc(O)c(O)c(O)c1 | . | 26.6 | 9.2 | . | . | .
CC(C)CO/C(=N/S(=O)(=O)c1ccccc1)c1ccccc1 | -3.6 | 64.7* | 0.8 | . | 4.5 | 1.1
Cc1ccc(/C=N/NC(=O)c2n[nH]c3c2CCCC3)cc1 | -9.0 | -14.5 | 23.7 | 57.9* | . | .
COc1ccc(N(C(=O)c2ccco2)C(C(=O)NC2CCCCC2)c2ccccc2)cc1 (stereo not given) | 2.5 | 61.5*! | 10.6 | . | 0.4 | 3.5
CCOC(=O)c1c(NC(=O)CN2CCOCC2)sc2c1CCCC2=O | -21.4 | 2.1 | 3.0 | -2.1 | -2.8 | 1.3
CCc1nnc(NC(=O)CSc2nnc(-c3cccnc3)n2-c2ccccc2C)s1 | . | 22.1 | 11.4 | . | . | .
CCc1cc2ccccc2nc1SCC(=O)Nc1ccccc1C | . | 80.1* | 18.8 | . | . | .
O=C(CSc1nnc2scc(-c3ccccc3)n12)Nc1nccs1 | . | -37.5 | 5.9 | . | . | .
Cn1c(SCC(=O)Nc2cccc3ccccc23)nc2ccccc2c1=O | . | -6.1 | 7.2 | . | . | .
COC(CNC(=O)CNC(=S)N(Cc1ccccc1)Cc1cccnc1)OC | 3.9 | -5.5 | 3.9 | -0.8 | 9.6* | 1.7
Cc1ccc(/C=N/N2CCN(Cc3ccccc3)CC2)o1 | -4.8 | -24.7 | 10.1 | -0.3 | -2.0 | 5.6
Cc1cc(C)n2c(SCC(=O)Nc3c(C)cccc3C)nnc2n1 | . | 15.4 | 9.9 | . | . | .
N=C1/C(=C/c2cccn2CCOc2ccccc2)C(=O)N=C2SC=C(c3ccccc3)N12 | 12.5 | 23.3 | 6.7 | 35.7 | -2.1 | 30.4*
CCOc1ccc(NCc2ccc(O)c3ncccc23)cc1 | . | -10.8 | 8.3 | . | . | .
Cc1ccc(C)n1Cc1ccccc1Cl | -4.5 | 64.7* | 4.0 | 1.4 | 1.6 | 4.1
CCOC(=O)c1c(C)[nH]sc1=S | 25.0 | 64.2* | . | 1.9 | -2.8 | 5.1
CC1CCN(CCCNC(=O)C2CCN(S(=O)(=O)N3CCCCC3)CC2)CC1 | -2.1 | -15.4 | 19.4 | -1.2 | -1.2 | 4.0
CCOC(=O)c1c(NC(=O)CN2CCOCC2)sc2c1CCCC2 | -7.3 | 62.2* | 3.4 | 2.1 | -3.6 | 2.8
CCn1c(=O)cc(SCC(=O)NCc2ccc(C)cc2)c2ccccc21 | 3.4 | 10.8 | 11.1 | -0.2 | 3.4 | 31.2*
CCCOc1ccccc1C1CC(=O)NC2=C1C(=O)CCC2 (stereo not given) | 3.9 | 30.3 | 8.8 | 96.7* | 0.0 | 55.2
C[C@H]1[C@H](C)CC[C@@]2(C(=O)O)CC[C@@]3(C)C(=CC[C@H]4[C@]5(C)C[C@H](O)[C@@H](O)[C@@](C)(CO)[C@H]5[C@H](O)C[C@@]43C)[C@H]12 | . | 31.1 | 42.6* | . | . | .
C=CCNC(=O)[C@@H]1C=CCN1S(=O)(=O)c1cccc2ccccc12 | . | -18.9 | 8.6 | . | . | .
C=C(C)Cn1c(-c2ccncc2)n[nH]c1=S | -7.4 | 10.1 | 1.9 | 2.3 | 19.3* | 2.8
CCOc1ccccc1OCC(=O)N/N=C(\C)Cc1ccc(OC)cc1 | 1.7 | 31.9 | 14.1 | 3.7 | -2.3 | 15.0*
COc1ccc(NC(=S)N(Cc2ccco2)Cc2cc3ccc(C)cc3[nH]c2=O)cc1 | . | -38.4 | 5.3 | . | . | .
CCN1C(=O)/C(=C/c2ccccc2Cl)SC1=S | . | 36.0 | 15.4 | . | . | .
Cc1cc(NC(=O)CSc2ncnc3sc4c(c23)CCC(C)C4)no1 (stereo not given) | . | -6.3 | 7.2 | -9.8 | . | .
